Data: ChEMBL document CHEMBL1133718, “Structure-activity relationships and binding mode of styrylquinolines as potent inhibitors of HIV-1 integrase and replication of HIV-1 in cell culture” (J Med Chem, 2000)

What was measured:
[1] = test system: Human immunodeficiency virus 1; assay: Antiviral activities against HIV-1 replication in CEM cells and its ability to lower the viral charge supernatants was reported; type: functional, organism-based; conditions: Human immunodeficiency virus 1, CCRF-CEM
Method in brief: (§1)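 CEM cells infected with cell-free HIV-1 ([…] clone, produced by transfecting P4 cells), in triplicate; virus removed 2 h post-infection, then DMSO-dissolved drug added in fresh medium at increasing concentrations. 72 h supernatants infected HeLa-CD4-βGal (P4) reporter cells for 24 h; lysates incubated with CPRG, absorbance at 570 nm. Some cases used p24 antigen ELISA.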

[2] = Toxic concentration, estimated by MTT transformation assay; type: ADME, organism-based, Human immunodeficiency virus 1; conditions: CEM cells; read-out: TC50 (the source's name)
Method in brief: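 Cell viability by MTT: MTT solution (7.5 mg/mL, in phosphate buffer) added to infected, drug-treated CEM wells. Incubation 4 h at 37 °C under CO2, formazan dissolved in 10% SDS/10 mM HCl, absorbance read at 570 nm.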

[3] = target: T1, Human immunodeficiency virus type 1 integrase (Human immunodeficiency virus 1, UniProt Q7ZJM1); assay: Inhibitory activity against HIV-1 Integrase in 3'-end- processing
Method in brief: (§2)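 3'-processing: 0.5 pmol U5A/U5B annealed duplex with 1 pmol purified recombinant full-length HIV-1 IN in 20 mM Tris pH 7.2, 30 mM NaCl, 10% glycerol, 10 mM DTT, 0.01% NP40, plus 10 mM MnCl2.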

[4] = target: T1, Human immunodeficiency virus type 1 integrase; assay: Inhibitory activity against HIV-1 Integrase in strand transfer (integration)
[5] = test system: Human immunodeficiency virus 1; assay: Inhibitory effect upon disintegration catalyzed by the (50-212) deletion mutant; type: functional
Method in brief: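 Disintegration reaction run with 0.5 pmol D38U3 substrate and 2 pmol of the His-tagged F185K soluble HIV-1 integrase core domain (residues 50-212), expressed and purified recombinantly. Potency is reported as IC50.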

[6] = test system: Human immunodeficiency virus 1; assay: Antiviral activities against HIV-1 replication in CEM cells and its ability to lower the viral charge supernatants was reported; NR is not reached; type: functional, organism-based; conditions: CCRF-CEM; method in brief: as §1
[7] = target: T1, Human immunodeficiency virus type 1 integrase; assay: Inhibitory activity against Integrase in 3'-end- processing; method in brief: as §2
[8] = target: T1, Human immunodeficiency virus type 1 integrase; assay: Inhibitory activity against Integrase in strand transfer (integration)
[9] = target: T1, Human immunodeficiency virus type 1 integrase; assay: Inhibitory activity against HIV-1 Integrase in 3'-end- processing with purified recombinant enzyme
[10] = target: T1, Human immunodeficiency virus type 1 integrase; assay: Inhibitory activity against HIV-1 Integrase in strand transfer (integration) with purified recombinant enzyme

T1 sequence (Q7ZJM1 whole entry): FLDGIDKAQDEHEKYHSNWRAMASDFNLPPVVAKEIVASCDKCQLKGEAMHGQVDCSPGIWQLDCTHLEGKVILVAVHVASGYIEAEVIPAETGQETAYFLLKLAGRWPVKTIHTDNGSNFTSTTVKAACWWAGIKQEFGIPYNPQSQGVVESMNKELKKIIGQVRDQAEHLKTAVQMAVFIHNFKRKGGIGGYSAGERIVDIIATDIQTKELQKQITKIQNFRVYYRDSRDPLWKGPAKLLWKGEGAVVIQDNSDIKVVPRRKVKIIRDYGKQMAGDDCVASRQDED

Row | SMILES | IC50 [1] | CC50 [2] | IC50 [3] | IC50 [4] | IC50 [5] | NR [6] | IC50 [7] | IC50 [8] | IC50 [9] | IC50 [10]
1 | O=C(O)c1ccc2ccc(/C=C/c3ccc(O)cc3O)nc2c1O | 80 µM | > 100 µM |  |  |  |  |  |  |  | 
2 | COc1cc(/C=C/c2ccc3ccc(C(=O)O)c(O)c3n2)ccc1O | 3 µM | 95 µM | 2.8 µM | 3.7 µM |  |  |  |  |  | 
3 | O=C(O)c1ccc2ccc(/C=C/c3ccc(O)cc3)nc2c1O | 95 µM | > 100 µM | 1.6 µM | 1.6 µM |  |  |  |  |  | 
4 | CC(=O)Nc1ccc(/C=C/c2ccc3ccc(C(=O)O)c(O)c3n2)cc1 |  | 47 µM | 1.4 µM | 1.2 µM | 1.7 µM | Not reached |  |  |  | 
5 | O=C(O)c1ccc2ccc(/C=C/c3ccc(O)c(O)c3)nc2c1O | 1.3 µM | > 100 µM |  |  |  |  |  |  |  | 
6 | Nc1ccc(/C=C/c2ccc3ccc(C(=O)O)c(O)c3n2)cc1 | 50 µM | 100 µM | 3.5 µM | 2.2 µM | 12 µM |  |  |  |  | 
7 | COc1cc(/C=C/c2ccc3ccc(C(=O)O)c(O)c3n2)cc(OC)c1O | 9 µM | > 100 µM | 4.9 µM | 4.5 µM |  |  |  |  |  | 
8 | COC(=O)c1ccc2ccc(/C=C/c3ccc(O)c(O)c3)nc2c1O |  | 9.2 µM |  |  |  | Not reached | > 100 µM | > 100 µM |  | 
9 | O=C(O)c1ccc2ccc(CCc3ccc(O)c(O)c3)nc2c1O |  | 61 µM |  |  |  | Not reached | 2.3 µM | 1.5 µM |  | 
10 | O=C(O)c1ccc2ccc(/C=C/c3cc(Br)c(O)c(Br)c3)nc2c1O |  |  | 1.3 µM | 1.2 µM |  |  |  |  |  | 
11 | O=C(O)c1ccc2ccc(/C=C/c3cc(O)cc(O)c3)nc2c1O | > 100 µM | > 100 µM |  |  |  |  | 3.2 µM | 3.2 µM |  | 
12 | O=C(O)c1ccc2ccc(/C=C/c3ccc([N+](=O)[O-])cc3)nc2c1O |  | 43 µM | 1.2 µM | 1.7 µM | 2.2 µM | Not reached |  |  |  | 
13 | Oc1ccc(/C=C/c2ccc3c(Cl)cc(Cl)c(O)c3n2)cc1O |  | 17 µM |  |  |  | Not reached | > 100 µM | > 100 µM |  | 
14 | O=C(O)c1ccc2ccc(/C=C/c3ccsc3)nc2c1O |  | 85 µM | 3.4 µM | 3 µM | 0.8 µM | Not reached |  |  |  | 
15 | COc1cc(/C=C/c2ccc3ccc(C(=O)O)c(O)c3n2)cc(O)c1O | 12 µM | > 100 µM |  |  |  |  | 0.7 µM | 1.7 µM |  | 
16 | O=C(O)c1ccc2ccc(/C=C/c3cc(O)c(O)c(I)c3)nc2c1O | 6.8 µM | > 100 µM |  |  |  |  | 4 µM | 4.9 µM |  | 
17 | O=C(O)c1ccc2ccc(/C=C/c3cccnc3)nc2c1O | > 100 µM | > 100 µM | 4.1 µM | 11 µM | 5.1 µM |  |  |  |  | 
18 | Cc1ccc2ccc(C(=O)O)c(O)c2n1 | > 100 µM | > 100 µM |  | > 100 µM |  |  |  |  |  | 
19 | COc1ccc(/C=C/c2ccc3ccc(C(=O)O)c(O)c3n2)cc1O | 54 µM | 95 µM | 0.9 µM | 3.3 µM |  |  |  |  |  | 
20 | O=C(O)c1ccc2ccc(/C=C/c3cc(O)c(O)c(O)c3)nc2c1O | 1.2 µM | 10 µM |  |  |  |  |  |  |  | 
21 | O=C(O)c1ccc2ccc(/C=C/c3ccco3)nc2c1O | > 100 µM | > 100 µM |  |  | 1.4 µM |  |  |  | 1.9 µM | 5.1 µM
22 | O=C(O)c1ccc2ccc(/C=C/c3ccccc3)nc2c1O |  | 31 µM | 5.3 µM | 2.1 µM | 3.4 µM | Not reached |  |  |  | 
